Reference: ChEMBL document CHEMBL3868630, “Synthesis, anti-proliferative activity, SAR study, and preliminary in vivo toxicity study of substituted N,N'-bis(arylmethyl)benzimidazolium salts against a panel of non-small cell lung cancer cell lines” (Bioorg Med Chem, 2017)

Assays:
[1] = Cytotoxicity against human EKVX cells assessed as cell growth at 10 uM after 48 hrs by SRB assay relative to control; type: functional; details: read-out: Activity
[2] = Cytotoxicity against human NCI-H1975 cells assessed as decrease in cell viability after 72 hrs by MTT assay; type: functional, cell-based; details: NCI-H1975, 72 h
In short: (§1)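 Cells kept in RPMI 1640 with 10% FBS at 37 °C, 5% CO2, passaged every 2-3 days; seeded at 5,000-7,000 cells/well and left 24 h. Compounds dissolved in 1% DMSO, diluted in fresh medium to 1, 4, 16 and 32 µM, added in sextuplicate; 72 h exposure. MTT added for 3-4 h, medium removed, DMSO added for 15 min at 37 °C, OD read at 540 nm.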

[3] = Cytotoxicity against human NCI-H322M cells assessed as cell growth at 10 uM after 48 hrs by SRB assay relative to control; type: functional; details: read-out: Activity
[4] = Cytotoxicity against human HOP92 cells assessed as cell growth at 10 uM after 48 hrs by SRB assay relative to control; type: functional; details: HOP-92, 48 h, read-out: Activity
[5] = Cytotoxicity against human NCI-H522 cells assessed as cell growth at 10 uM after 48 hrs by SRB assay relative to control; type: functional; details: NCI-H522, 48 h, read-out: Activity
[6] = Cytotoxicity against human HOP62 cells assessed as cell growth at 10 uM after 48 hrs by SRB assay relative to control; type: functional; details: HOP-62, 48 h, read-out: Activity
[7] = Cytotoxicity against human NCI-H226 cells assessed as cell growth at 10 uM after 48 hrs by SRB assay relative to control; type: functional; details: NCI-H226, 48 h, read-out: Activity
[8] = Cytotoxicity against human NCI-H460 cells assessed as decrease in cell viability after 72 hrs by MTT assay; type: functional, cell-based; details: NCI-H460, 72 h; in short: as §1
[9] = Cytotoxicity against human HCC827 cells assessed as decrease in cell viability after 72 hrs by MTT assay; type: functional, cell-based; details: HCC827, 72 h; in short: as §1
[10] = Cytotoxicity against human A549 cells assessed as cell growth at 10 uM after 48 hrs by SRB assay relative to control; type: functional; details: A549, 48 h, read-out: Activity
[11] = Cytotoxicity against human NCI-H460 cells assessed as cell growth at 10 uM after 48 hrs by SRB assay relative to control; type: functional; details: NCI-H460, 48 h, read-out: Activity
[12] = Aqueous solubility of the compound; type: physicochemical
[13] = Cytotoxicity against human NCI-H23 cells assessed as cell growth at 10 uM after 48 hrs by SRB assay relative to control; type: functional; details: NCI-H23, 48 h, read-out: Activity
[14] = Cytotoxicity against human A549 cells assessed as decrease in cell viability after 72 hrs by MTT assay; type: functional, cell-based; details: A549, 72 h; in short: as §1
[15] = Growth inhibition of human HOP92 cells after 48 hrs by SRB assay; type: functional; details: HOP-92, 48 h
[16] = Growth inhibition of human NCI-H226 cells after 48 hrs by SRB assay; type: functional; details: NCI-H226, 48 h
[17] = Growth inhibition of human NCI-H460 cells after 48 hrs by SRB assay; type: functional; details: NCI-H460, 48 h
[18] = Growth inhibition of human A549 cells after 48 hrs by SRB assay; type: functional; details: A549, 48 h
[19] = Growth inhibition of human NCI-H522 cells after 48 hrs by SRB assay; type: functional; details: NCI-H522, 48 h
[20] = Growth inhibition of human NCI-H322M cells after 48 hrs by SRB assay; type: functional; details: for CC50: read-out: LC50 (the source's name)
[21] = Growth inhibition of human EKVX cells after 48 hrs by SRB assay; type: functional
[22] = Growth inhibition of human HOP62 cells after 48 hrs by SRB assay; type: functional; details: HOP-62, 48 h
[23] = Growth inhibition of human NCI-H23 cells after 48 hrs by SRB assay; type: functional; details: NCI-H23, 48 h
[24] = read-out: LC50 (the source's name)

COC(=O)c1cc2c(cc1C(=O)OC)[n+](Cc1ccc3ccccc3c1)cn2Cc1ccc2ccccc2c1.[Br-]
growth at 10 µM [1]: 94.3%
IC50 [2]: 15 µM
growth at 10 µM [3]: 90.6%
growth at 10 µM [4]: 84.7%
growth at 10 µM [5]: 77.3%
growth at 10 µM [6]: 78.8%
growth at 10 µM [7]: 77.7%
IC50 [8]: 26 µM
IC50 [9]: 20 µM
growth at 10 µM [10]: 92.2%
growth at 10 µM [11]: 94.5%
solubility [12]: < 500 µg/mL
growth at 10 µM [13]: 93.2%
IC50 [14]: 23 µM

CCCCCCCc1n(Cc2ccc3ccccc3c2)c2ccccc2[n+]1Cc1ccc2ccccc2c1.[Br-]
growth at 10 µM [1]: -73.5%
IC50 [2]: < 1 µM
growth at 10 µM [3]: -86%
growth at 10 µM [4]: -84.4%
growth at 10 µM [5]: -81.1%
growth at 10 µM [6]: -70.6%
growth at 10 µM [7]: -70.8%
IC50 [8]: < 1 µM
IC50 [9]: < 1 µM
growth at 10 µM [10]: -77.5%
growth at 10 µM [11]: -73%
solubility [12]: < 500 µg/mL
growth at 10 µM [13]: -76.9%
IC50 [14]: < 1 µM

COC(=O)CCc1n(Cc2ccc3ccccc3c2)c2ccccc2[n+]1Cc1ccc2ccccc2c1.[Br-]
growth at 10 µM [1]: 42.1%
IC50 [2]: 2 µM
growth at 10 µM [3]: 36.6%
growth at 10 µM [4]: -34.4%
growth at 10 µM [5]: -29.4%
growth at 10 µM [6]: 19%
growth at 10 µM [7]: 17.7%
IC50 [8]: 4 µM
IC50 [9]: 4 µM
growth at 10 µM [10]: 38.3%
growth at 10 µM [11]: 6.29%
solubility [12]: < 500 µg/mL
growth at 10 µM [13]: -7.39%
IC50 [14]: 8 µM

COCCOCCOCc1n(Cc2ccc3ccccc3n2)c2ccccc2[n+]1Cc1ccc2ccccc2n1.[Cl-]
growth at 10 µM [1]: 71.6%
IC50 [2]: < 1 µM
growth at 10 µM [3]: 47.4%
growth at 10 µM [4]: -22.1%
growth at 10 µM [5]: -1.7%
growth at 10 µM [6]: 20.8%
growth at 10 µM [7]: 37.9%
IC50 [8]: 4 µM
IC50 [9]: 4 µM
growth at 10 µM [10]: 39.4%
growth at 10 µM [11]: 16.5%
solubility [12]: 42200 µg/mL
growth at 10 µM [13]: 12.8%
IC50 [14]: 9 µM

CCc1n(Cc2ccc3ccccc3c2)c2ccccc2[n+]1Cc1ccc2ccccc2c1.[Br-]
growth at 10 µM [1]: 76.7%
IC50 [2]: < 1 µM
growth at 10 µM [3]: 90.7%
growth at 10 µM [4]: 21.9%
growth at 10 µM [5]: 12.1%
growth at 10 µM [6]: 81.3%
growth at 10 µM [7]: 64.9%
IC50 [8]: 3 µM
IC50 [9]: 4 µM
growth at 10 µM [10]: 74.2%
growth at 10 µM [11]: 53.6%
solubility [12]: < 500 µg/mL
growth at 10 µM [13]: 28.8%
IC50 [14]: 3 µM

COC(=O)c1ccc2c(c1)n(Cc1ccc3ccccc3c1)c[n+]2Cc1ccc2ccccc2c1.[Br-]
growth at 10 µM [1]: 71%
IC50 [2]: 7 µM
growth at 10 µM [3]: 57.2%
growth at 10 µM [4]: -10.7%
growth at 10 µM [5]: 26.3%
growth at 10 µM [6]: 63.8%
growth at 10 µM [7]: 61.3%
IC50 [8]: 9 µM
IC50 [9]: 12 µM
growth at 10 µM [10]: 75%
growth at 10 µM [11]: 28.6%
solubility [12]: < 500 µg/mL
growth at 10 µM [13]: 34.6%
IC50 [14]: 16 µM

COCCOCCOCc1n(Cc2ccc3ccccc3c2)c2ccccc2[n+]1Cc1ccc2ccccc2c1.[Br-]
growth at 10 µM [1]: 47.4%
IC50 [2]: 3 µM
growth at 10 µM [3]: 40.5%
growth at 10 µM [4]: -32.1%
growth at 10 µM [5]: -16.6%
growth at 10 µM [6]: 17.1%
growth at 10 µM [7]: 17.2%
IC50 [8]: 3 µM
IC50 [9]: 5 µM
growth at 10 µM [10]: 33.1%
growth at 10 µM [11]: 10.3%
solubility [12]: 700 µg/mL
growth at 10 µM [13]: 5.56%
IC50 [14]: 5 µM

Cc1n(Cc2ccc3ccccc3c2)c2ccccc2[n+]1Cc1ccc2ccccc2c1.[Br-]
growth at 10 µM [1]: 9.57%
GI50 [15]: 0.0317 µM
LC50 [15]: 5.03 µM
TGI [15]: 2.06 µM
GI50 [16]: 1.44 µM
TGI [16]: 3.2 µM
GI50 [17]: 1.47 µM
TGI [17]: 3.02 µM
IC50 [2]: 2 µM
growth at 10 µM [3]: 9.37%
growth at 10 µM [4]: -68.2%
GI50 [18]: 1.76 µM
LC50 [18]: 6.55 µM
TGI [18]: 3.4 µM
growth at 10 µM [6]: -62%
growth at 10 µM [7]: -9.12%
IC50 [8]: 3 µM
IC50 [9]: 4 µM
GI50 [19]: 0.036 µM
TGI [19]: 2.27 µM
growth at 10 µM [10]: 8.96%
growth at 10 µM [11]: -73.9%
GI50 [20]: 1.56 µM
TGI [20]: 3 µM
CC50 [20]: 5.78 µM
solubility [12]: < 500 µg/mL
GI50 [21]: 1.78 µM
TGI [21]: 4.08 µM
GI50 [22]: 1.69 µM
TGI [22]: 3.24 µM
growth at 10 µM [13]: -29.5%
IC50 [14]: 4 µM
TGI [23]: 2.76 µM

[Cl-].c1ccc2nc(Cn3c[n+](Cc4ccc5ccccc5n4)c4ccccc43)ccc2c1
growth at 10 µM [1]: 74.7%
GI50 [15]: 0.93 µM
LC50 [15]: 25 µM
TGI [15]: 4.3 µM
GI50 [16]: 4.13 µM
LC50 [16]: 78.2 µM
TGI [16]: 20.4 µM
GI50 [17]: 2.8 µM
LC50 [17]: 41.8 µM
TGI [17]: 12.3 µM
IC50 [2]: 3 µM
growth at 10 µM [3]: 78.1%
growth at 10 µM [4]: -8.16%
GI50 [18]: 11.6 µM
LC50 [18]: 58 µM
TGI [18]: 25.9 µM
growth at 10 µM [6]: 53.8%
growth at 10 µM [7]: 37.1%
IC50 [8]: 4 µM
IC50 [9]: 6 µM
GI50 [19]: 1.56 µM
TGI [19]: 9.72 µM
CC50 [19, 24]: 44.7 µM
growth at 10 µM [10]: 54%
growth at 10 µM [11]: 32.4%
GI50 [20]: 3.68 µM
TGI [20]: 17.1 µM
CC50 [20]: 43.5 µM
solubility [12]: 2400 µg/mL
GI50 [21]: 5.7 µM
LC50 [21]: 72.1 µM
TGI [21]: 23.7 µM
GI50 [22]: 2.97 µM
TGI [22]: 13.7 µM
CC50 [22, 24]: 41 µM
growth at 10 µM [13]: 32%
IC50 [14]: 10 µM
GI50 [23]: 1.47 µM
LC50 [23]: 49.4 µM
TGI [23]: 10.3 µM
